From ChEMBL document CHEMBL1817577, “Pachastrissamine (jaspine B) and its stereoisomers inhibit sphingosine kinases and atypical protein kinase C” (Bioorg Med Chem, 2011)

Key:
[1] = target: Protein kinase C eta type (Homo sapiens) (UniProt P24723); test: Inhibition of N-terminal GST-fused PKCeta (1-683) expressed in baculovirus expression system at 30 uM after 1 hr by off-chip mobility shift assay relative to control
How it was run: (§1)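 Buffer is HEPES pH 7.5 (20 mM), 0.01% Triton X-100, 2 mM DTT, with phosphatidylserine (50 μg/mL) and diacylglycerol (5 μg/mL) but no CaCl2. Reaction: 1 μM PKCθ substrate (N-FL), 25 μM ATP, 5 mM MgCl2, 1 h at room temperature, n = 2. Read-out is electrophoretic separation, P/(P+S) ratio, controls as 0% and 100% inhibition.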

[2] = target: T1, Protein kinase C zeta type (Homo sapiens) (UniProt Q05513); test: Inhibition of N-terminal GST-fused PKCzeta (1-592) expressed in baculovirus expression system at 30 uM after 1 hr by off-chip mobility shift assay relative to control
T1 sequence (whole entry): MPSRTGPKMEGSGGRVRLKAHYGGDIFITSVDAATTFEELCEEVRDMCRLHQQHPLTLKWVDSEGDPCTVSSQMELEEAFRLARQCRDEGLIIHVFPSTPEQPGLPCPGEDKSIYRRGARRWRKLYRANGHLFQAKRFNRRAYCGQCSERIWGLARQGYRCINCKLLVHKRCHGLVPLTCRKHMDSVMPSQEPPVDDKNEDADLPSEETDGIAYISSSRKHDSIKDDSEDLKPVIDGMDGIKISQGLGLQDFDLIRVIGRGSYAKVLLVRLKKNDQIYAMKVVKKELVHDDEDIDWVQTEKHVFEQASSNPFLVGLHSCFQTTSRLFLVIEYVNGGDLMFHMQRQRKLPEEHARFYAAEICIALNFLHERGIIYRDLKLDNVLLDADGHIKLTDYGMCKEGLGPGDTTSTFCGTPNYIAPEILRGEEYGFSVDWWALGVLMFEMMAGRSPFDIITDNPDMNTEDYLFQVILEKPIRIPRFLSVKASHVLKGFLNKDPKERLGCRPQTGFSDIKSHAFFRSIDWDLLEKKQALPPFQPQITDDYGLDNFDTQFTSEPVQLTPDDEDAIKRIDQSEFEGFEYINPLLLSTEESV
How it was run: (§2)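 No lipid cofactors and no calcium. Reaction buffer is 20 mM HEPES pH 7.5, 0.01% Triton X-100, 2 mM DTT, with 1 μM PKCθ substrate peptide (N-FL), 5 μM ATP and 5 mM MgCl2. Incubated 1 h at room temperature (n = 2). Electrophoretic mobility shift read-out of P/(P+S); normalized to no-enzyme and no-inhibitor controls.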

[3] = target: Protein kinase C alpha type (Homo sapiens) (UniProt P17252); test: Inhibition of N-terminal GST-fused PKCalpha (1-672) expressed in baculovirus expression system at 30 uM after 1 hr by off-chip mobility shift assay relative to control
How it was run: (§3)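 Enzymes purified by glutathione sepharose. DMSO compound stock diluted fourfold into 20 mM HEPES pH 7.5, 0.01% Triton X-100, 2 mM DTT, with phosphatidylserine (50 μg/mL), diacylglycerol (5 μg/mL) and 50 μM CaCl2. Reaction: 1 μM PKCθ substrate peptide (N-FL), 25 μM ATP, 5 mM MgCl2, 1 h at room temperature (n = 2). Read-out is electrophoretic P/(P+S) ratio, normalized to no-enzyme and no-inhibitor controls.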

[4] = target: Protein kinase C iota type (Homo sapiens) (UniProt P41743); test: Inhibition of N-terminal GST-fused PKClota (1-587) expressed in baculovirus expression system at 3 uM after 1 hr by off-chip mobility shift assay relative to control
Sequence of Protein kinase C iota type (Homo sapiens) (P41743 whole entry, looked up, the tested form may be a part): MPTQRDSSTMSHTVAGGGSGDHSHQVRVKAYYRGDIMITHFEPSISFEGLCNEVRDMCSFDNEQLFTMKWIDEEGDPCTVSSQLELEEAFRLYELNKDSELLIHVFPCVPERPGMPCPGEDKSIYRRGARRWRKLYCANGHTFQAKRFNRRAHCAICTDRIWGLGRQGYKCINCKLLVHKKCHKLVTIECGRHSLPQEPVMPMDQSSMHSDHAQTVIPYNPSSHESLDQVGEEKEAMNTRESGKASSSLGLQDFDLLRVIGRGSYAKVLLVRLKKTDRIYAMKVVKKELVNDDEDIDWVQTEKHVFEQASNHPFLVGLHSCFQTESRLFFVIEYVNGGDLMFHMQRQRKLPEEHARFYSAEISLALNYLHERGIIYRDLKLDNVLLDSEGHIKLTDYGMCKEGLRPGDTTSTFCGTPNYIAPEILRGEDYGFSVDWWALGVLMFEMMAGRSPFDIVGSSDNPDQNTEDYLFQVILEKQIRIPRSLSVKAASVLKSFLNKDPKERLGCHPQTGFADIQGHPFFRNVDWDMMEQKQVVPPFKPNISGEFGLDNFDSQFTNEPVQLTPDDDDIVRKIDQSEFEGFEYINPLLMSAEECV

[5] = target: Sphingosine kinase 1 (Homo sapiens) (UniProt Q9NYA1); test: Inhibition of N-terminal GST-fused sphingosine kinase 1 (1-384) expressed in baculovirus expression system assessed as inhibition of sphingosine phosphorylation after 1 hr by off-chip mobility shift assay; parameters: concentration or dose not given beside the values; details: concentration not given here
How it was run: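 GST-fusion enzyme purified on glutathione sepharose. Compound series in DMSO diluted fourfold into 20 mM HEPES pH 7.5, 0.01% Triton X-100, 2 mM DTT. Reaction: 1 μM sphingosine, 25 μM ATP, 5 mM MgCl2, 1 h at room temperature (n = 4). Substrate and product separated electrophoretically; P/(P+S) ratio against no-enzyme and no-inhibitor controls; IC50 from concentration series.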

[6] = target: Protein kinase C beta type (Homo sapiens) (UniProt P05771); test: Inhibition of N-terminal GST-fused PKCbeta1 (1-671) expressed in baculovirus expression system at 30 uM after 1 hr by off-chip mobility shift assay relative to control; how it was run: as §3
Sequence of Protein kinase C beta type (Homo sapiens) (P05771 2-671 limits assumed): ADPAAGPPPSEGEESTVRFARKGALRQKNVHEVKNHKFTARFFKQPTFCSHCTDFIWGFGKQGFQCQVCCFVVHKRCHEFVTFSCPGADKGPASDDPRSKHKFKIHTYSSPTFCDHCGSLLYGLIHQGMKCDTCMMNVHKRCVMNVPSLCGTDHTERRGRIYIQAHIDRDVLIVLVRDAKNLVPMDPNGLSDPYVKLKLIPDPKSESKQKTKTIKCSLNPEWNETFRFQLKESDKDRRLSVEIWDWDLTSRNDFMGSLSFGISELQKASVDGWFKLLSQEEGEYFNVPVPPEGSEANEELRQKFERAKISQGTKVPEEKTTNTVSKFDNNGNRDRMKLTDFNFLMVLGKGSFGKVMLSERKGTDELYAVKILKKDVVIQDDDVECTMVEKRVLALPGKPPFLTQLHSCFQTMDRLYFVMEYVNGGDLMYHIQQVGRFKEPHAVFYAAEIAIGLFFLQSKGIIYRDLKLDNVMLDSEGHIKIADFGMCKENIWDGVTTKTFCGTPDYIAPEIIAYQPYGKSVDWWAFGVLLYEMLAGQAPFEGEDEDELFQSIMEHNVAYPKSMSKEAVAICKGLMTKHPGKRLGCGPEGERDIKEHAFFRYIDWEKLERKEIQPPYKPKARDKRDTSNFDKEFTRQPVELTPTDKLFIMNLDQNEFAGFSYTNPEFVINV

[7] = target: Protein kinase C beta type (Homo sapiens) (UniProt P05771); test: Inhibition of N-terminal GST-fused PKCbeta2 (1-673) expressed in baculovirus expression system at 30 uM after 1 hr by off-chip mobility shift assay relative to control
How it was run: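 Same buffer as the other conventional PKCs (20 mM HEPES pH 7.5, 0.01% Triton X-100, 2 mM DTT), with phosphatidylserine 50 μg/mL, diacylglycerol 5 μg/mL and 50 μM CaCl2. Reaction: 1 μM PKCθ substrate peptide (N-FL), 10 μM ATP, 5 mM MgCl2, 1 h at room temperature, duplicate. Substrate and product separated electrophoretically; inhibition from P/(P+S) versus no-enzyme and no-inhibitor controls.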

[8] = target: T1, Protein kinase C zeta type (Homo sapiens); test: Inhibition of N-terminal GST-fused PKCzeta (1-592) expressed in baculovirus expression system at 3 uM after 1 hr by off-chip mobility shift assay relative to control; how it was run: as §2
[9] = target: T2, Sphingosine kinase 2 (Homo sapiens) (UniProt Q9NRA0); test: Inhibition of N-terminal GST-fused sphingosine kinase 2 (1-618) expressed in baculovirus expression system assessed as inhibition of sphingosine phosphorylation after 1 hr by off-chip mobility shift assay; parameters: concentration or dose not given beside the values; details: concentration not given here
T2 sequence (whole entry): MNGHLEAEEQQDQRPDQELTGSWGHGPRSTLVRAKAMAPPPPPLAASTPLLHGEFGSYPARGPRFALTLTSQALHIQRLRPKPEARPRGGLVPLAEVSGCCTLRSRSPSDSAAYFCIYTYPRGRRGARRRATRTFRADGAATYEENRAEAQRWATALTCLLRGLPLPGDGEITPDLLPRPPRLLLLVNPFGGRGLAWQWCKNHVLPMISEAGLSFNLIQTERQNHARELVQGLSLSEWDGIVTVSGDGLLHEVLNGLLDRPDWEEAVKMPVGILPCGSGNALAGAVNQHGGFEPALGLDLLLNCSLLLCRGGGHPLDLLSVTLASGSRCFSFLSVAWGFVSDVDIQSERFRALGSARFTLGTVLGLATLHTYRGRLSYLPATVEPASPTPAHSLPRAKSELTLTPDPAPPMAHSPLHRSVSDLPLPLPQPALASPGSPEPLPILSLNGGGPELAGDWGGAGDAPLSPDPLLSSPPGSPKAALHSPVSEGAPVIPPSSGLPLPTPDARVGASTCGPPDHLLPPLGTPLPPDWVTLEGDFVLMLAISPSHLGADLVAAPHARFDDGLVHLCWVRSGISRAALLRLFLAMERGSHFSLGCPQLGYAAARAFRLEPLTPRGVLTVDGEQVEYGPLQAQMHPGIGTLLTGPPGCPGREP
How it was run: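 Glutathione-sepharose-purified GST fusion tested over a concentration series (DMSO stock diluted fourfold in 20 mM HEPES pH 7.5, 0.01% Triton X-100, 2 mM DTT). Reaction: 1 μM sphingosine, 600 μM ATP, 5 mM MgCl2, 1 h at room temperature, n = 4. Electrophoretic P/(P+S) read-out normalized to controls; IC50 fitted.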

[10] = target: Protein kinase C theta type (Homo sapiens) (UniProt Q04759); test: Inhibition of N-terminal GST-fused PKCtheta (1-706) expressed in baculovirus expression system at 30 uM after 1 hr by off-chip mobility shift assay relative to control; how it was run: as §1
Sequence of Protein kinase C theta type (Homo sapiens) (Q04759 whole entry, looked up, the tested form may be a part): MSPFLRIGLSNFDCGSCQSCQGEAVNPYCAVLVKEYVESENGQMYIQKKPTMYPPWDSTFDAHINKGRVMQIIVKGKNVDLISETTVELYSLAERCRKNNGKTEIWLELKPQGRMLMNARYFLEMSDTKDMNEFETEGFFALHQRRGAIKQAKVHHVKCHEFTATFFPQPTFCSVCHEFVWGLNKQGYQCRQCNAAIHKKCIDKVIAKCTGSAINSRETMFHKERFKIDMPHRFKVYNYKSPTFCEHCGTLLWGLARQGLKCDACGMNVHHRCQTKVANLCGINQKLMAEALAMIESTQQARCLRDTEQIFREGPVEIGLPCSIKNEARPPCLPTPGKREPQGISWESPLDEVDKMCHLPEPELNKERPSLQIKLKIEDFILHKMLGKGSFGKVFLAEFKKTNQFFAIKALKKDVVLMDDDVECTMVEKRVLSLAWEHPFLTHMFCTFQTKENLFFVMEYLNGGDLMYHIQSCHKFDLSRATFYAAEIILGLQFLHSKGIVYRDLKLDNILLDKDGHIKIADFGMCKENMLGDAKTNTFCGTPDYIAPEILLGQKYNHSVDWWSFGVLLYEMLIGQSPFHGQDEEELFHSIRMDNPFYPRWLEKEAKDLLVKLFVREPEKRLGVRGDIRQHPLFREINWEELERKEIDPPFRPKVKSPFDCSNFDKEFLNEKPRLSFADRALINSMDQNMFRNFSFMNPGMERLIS

[11] = target: Protein kinase C iota type (Homo sapiens) (UniProt P41743); test: Inhibition of N-terminal GST-fused PKClota (1-587) expressed in baculovirus expression system at 30 uM after 1 hr by off-chip mobility shift assay relative to control
[12] = target: T3, Protein kinase C epsilon type (Homo sapiens) (UniProt Q02156); test: Inhibition of N-terminal GST-fused PKCepsilon (1-737) expressed in baculovirus expression system at 30 uM after 1 hr by off-chip mobility shift assay relative to control
T3 sequence (whole entry): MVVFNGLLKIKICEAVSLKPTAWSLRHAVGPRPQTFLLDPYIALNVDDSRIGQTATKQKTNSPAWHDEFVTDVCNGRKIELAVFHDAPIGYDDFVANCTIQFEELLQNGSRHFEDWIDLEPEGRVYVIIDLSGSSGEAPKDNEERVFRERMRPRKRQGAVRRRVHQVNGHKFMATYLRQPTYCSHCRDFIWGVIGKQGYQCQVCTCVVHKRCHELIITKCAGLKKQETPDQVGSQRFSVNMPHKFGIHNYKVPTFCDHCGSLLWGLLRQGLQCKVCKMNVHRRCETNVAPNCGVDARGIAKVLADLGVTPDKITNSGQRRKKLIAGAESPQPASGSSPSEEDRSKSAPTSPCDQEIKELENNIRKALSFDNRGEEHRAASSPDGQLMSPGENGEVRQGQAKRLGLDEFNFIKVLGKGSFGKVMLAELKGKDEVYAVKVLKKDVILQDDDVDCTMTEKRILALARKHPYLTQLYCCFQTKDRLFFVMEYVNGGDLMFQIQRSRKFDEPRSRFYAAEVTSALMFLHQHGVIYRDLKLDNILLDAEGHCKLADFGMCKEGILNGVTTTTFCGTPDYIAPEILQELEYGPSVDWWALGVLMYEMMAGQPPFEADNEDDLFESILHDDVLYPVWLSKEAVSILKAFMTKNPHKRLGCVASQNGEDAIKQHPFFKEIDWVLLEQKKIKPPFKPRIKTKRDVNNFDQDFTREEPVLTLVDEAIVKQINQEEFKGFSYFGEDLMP
How it was run: (§4)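 Lipid-activated reactions (phosphatidylserine 50 μg/mL, diacylglycerol 5 μg/mL), no CaCl2. Buffer is 20 mM HEPES pH 7.5, 0.01% Triton X-100, 2 mM DTT, with 1 μM N-FL PKCθ substrate peptide, 10 μM ATP and 5 mM MgCl2. Incubated 1 h at room temperature, n = 2. Product ratio P/(P+S) from electrophoretic peak heights, scaled between no-enzyme (100%) and no-inhibitor (0%) controls.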

[13] = target: Protein kinase C gamma type (Homo sapiens) (UniProt P05129); test: Inhibition of N-terminal GST-fused PKCgamma (1-697) expressed in baculovirus expression system at 30 uM after 1 hr by off-chip mobility shift assay relative to control; how it was run: as §3
[14] = target: Protein kinase C delta type (Homo sapiens) (UniProt Q05655); test: Inhibition of N-terminal GST-fused PKCdelta (1-676) expressed in baculovirus expression system at 30 uM after 1 hr by off-chip mobility shift assay relative to control; how it was run: as §4
Sequence of Protein kinase C delta type (Homo sapiens) (Q05655 whole entry, looked up, the tested form may be a part): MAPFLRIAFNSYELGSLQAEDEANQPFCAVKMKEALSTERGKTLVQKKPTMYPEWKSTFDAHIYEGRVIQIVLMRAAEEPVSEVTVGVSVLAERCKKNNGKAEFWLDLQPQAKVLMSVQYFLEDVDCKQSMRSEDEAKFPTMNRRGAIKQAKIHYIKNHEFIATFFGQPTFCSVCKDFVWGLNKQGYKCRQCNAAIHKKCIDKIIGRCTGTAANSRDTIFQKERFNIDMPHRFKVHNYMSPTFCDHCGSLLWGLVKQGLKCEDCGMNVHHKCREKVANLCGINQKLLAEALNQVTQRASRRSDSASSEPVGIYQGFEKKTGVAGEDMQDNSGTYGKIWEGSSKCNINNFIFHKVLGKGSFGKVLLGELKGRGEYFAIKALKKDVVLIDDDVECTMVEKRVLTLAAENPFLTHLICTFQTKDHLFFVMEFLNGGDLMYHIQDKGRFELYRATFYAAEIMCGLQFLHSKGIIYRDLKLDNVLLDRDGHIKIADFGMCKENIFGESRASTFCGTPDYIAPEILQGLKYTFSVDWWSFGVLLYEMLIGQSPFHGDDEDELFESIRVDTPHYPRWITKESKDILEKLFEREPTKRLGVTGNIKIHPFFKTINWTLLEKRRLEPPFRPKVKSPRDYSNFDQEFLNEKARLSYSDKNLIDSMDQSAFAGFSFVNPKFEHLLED

Sequence of Protein kinase C eta type (Homo sapiens) (P24723 whole entry, the tested form may be a part): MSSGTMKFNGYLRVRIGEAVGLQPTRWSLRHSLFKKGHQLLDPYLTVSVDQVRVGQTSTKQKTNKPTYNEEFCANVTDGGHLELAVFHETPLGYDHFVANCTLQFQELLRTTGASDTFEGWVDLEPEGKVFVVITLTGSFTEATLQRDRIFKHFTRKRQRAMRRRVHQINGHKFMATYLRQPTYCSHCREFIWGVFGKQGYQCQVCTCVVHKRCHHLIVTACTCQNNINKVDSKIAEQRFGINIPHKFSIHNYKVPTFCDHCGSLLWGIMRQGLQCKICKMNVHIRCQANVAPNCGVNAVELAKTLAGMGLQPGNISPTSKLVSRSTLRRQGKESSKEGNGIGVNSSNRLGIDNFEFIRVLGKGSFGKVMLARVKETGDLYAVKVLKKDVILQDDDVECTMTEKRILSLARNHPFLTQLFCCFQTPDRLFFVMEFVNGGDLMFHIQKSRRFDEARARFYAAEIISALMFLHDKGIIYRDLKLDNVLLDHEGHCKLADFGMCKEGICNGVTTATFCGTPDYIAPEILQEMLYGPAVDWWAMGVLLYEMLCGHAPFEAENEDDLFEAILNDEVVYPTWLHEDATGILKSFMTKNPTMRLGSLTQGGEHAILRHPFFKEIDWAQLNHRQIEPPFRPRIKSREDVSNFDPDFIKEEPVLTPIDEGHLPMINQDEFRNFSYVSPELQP

| inhibition [1] [%] | inhibition [2] [%] | inhibition [3] [%] | inhibition [4] [%] | inhibition [5] [%] | inhibition [6] [%] | inhibition [7] [%] | inhibition [8] [%] | inhibition [9] [%] | inhibition [10] [%] | inhibition [11] [%] | inhibition [12] [%] | inhibition [13] [%] | inhibition [14] [%] | SMILES |
| --- | --- | --- | --- | --- | --- | --- | --- | --- | --- | --- | --- | --- | --- | --- |
| 47 | 99.8 | 33.1 | 50 | 0.94 | 45.1 | 22.9 | 50 | 0.48 | 37.1 | 94.8 | 29.2 | 48.5 | 67.5 | CCCCCCCCCCCCCC[C@@H]1OC[C@@H](N)[C@@H]1O |
|  |  |  |  | 50 |  |  |  | 50 |  |  |  |  |  | CCCCCCCCCCCCCC[C@@H]1OC[C@H](N)[C@H]1O |
| 55.4 | 99.5 | 34 | 50 | 0.59 | 79.2 | 43.9 | 50 | 1.8 | 51.2 | 99.9 | 26.3 | 47.6 | 96.2 | CCCCCCCCCCCCCC[C@H]1OC[C@@H](N)[C@@H]1O |

More lines, now with the values behind:

| SMILES | inhibition [1] [%] | inhibition [2] [%] | inhibition [3] [%] | inhibition [4] [%] | inhibition [5] [%] | inhibition [6] [%] | inhibition [7] [%] | inhibition [8] [%] | inhibition [9] [%] | inhibition [10] [%] | inhibition [11] [%] | inhibition [12] [%] | inhibition [13] [%] | inhibition [14] [%] |
| --- | --- | --- | --- | --- | --- | --- | --- | --- | --- | --- | --- | --- | --- | --- |
| CCCCCCCCCCCCCC[C@H]1OC[C@@H](N)[C@H]1O |  |  |  |  | 50 |  |  |  | 50 |  |  |  |  |  |
| CCCCCCCCCCCCCC[C@H]1OC[C@H](N)[C@@H]1O |  |  |  |  | 50 |  |  |  | 50 |  |  |  |  |  |
| CCCCCCCCCCCCCC[C@H]1OC[C@H](N)[C@H]1O |  |  |  |  | 50 |  |  |  | 50 |  |  |  |  |  |
| CCCCCCCCCCCCCC[C@@H]1OC[C@@H](N)[C@H]1O |  |  |  |  | 50 |  |  |  | 50 |  |  |  |  |  |
| CCCCCCCCCCCCCC[C@@H]1OC[C@H](N)[C@@H]1O | 56.6 | 100 | 32.7 | 50 | 4.6 | 48.5 | 27.9 | 50 | 6.6 | 39.8 | 98.5 | 37.4 | 48.6 | 69.6 |
| CCCCCCCCCCCCC/C=C/[C@@H](O)[C@H](CO)N(C)C | 43.8 | 99.1 | 35 |  | 50 | 68.5 | 44.3 |  | 50 | 47.1 | 100 | 40.4 | 49.2 | 83.9 |
